# Measured values: ChEMBL document CHEMBL5712087, “Targeting bromodomain-containing protein 4 (BRD4) inhibits MYC expression in colorectal cancer cells” (Neoplasia, 2019)
# Activity calls are given as the source filed them. No cut-off for these calls is given here.
# Key:
# COLO 320 = experiment: Inhibition of colony formation in human COLO 320 cells at 5 to 10 uM by crystal violet staining analysis; format: functional, cell-based; details: dose 5-10 µM
# Outline: (§1)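 Cells (1-2x10^3) were plated in six-well plates and, after 48 h, exposed to the PROTAC at the stated concentrations for 3–5 days. Plates were then methanol-fixed and stained with crystal violet. Culture was at 37 °C, 5% CO2, with 10% FCS. Media were RPMI 1640 (Caco2, COLO320, DLD1, LS174t), McCoy's (HCT116, HT29) or DMEM/HamsF12 (SW480). Experiments were done ≥3 times.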
# [1] = target: T1, Protein cereblon/Bromodomain-containing protein 4 (Homo sapiens) (UniProt O60885+Q96SW2); experiment: PROTAC activity at BRD4/Cereblon in human Caco-2 cells assessed as decrease in BRD4 protein degradation at 5 to 10 uM for 24 hrs by Western blot analysis; format: cell-based; details: dose 5-10 µM
# T1 sequence (Q96SW2 whole entry, looked up, other chains not shown): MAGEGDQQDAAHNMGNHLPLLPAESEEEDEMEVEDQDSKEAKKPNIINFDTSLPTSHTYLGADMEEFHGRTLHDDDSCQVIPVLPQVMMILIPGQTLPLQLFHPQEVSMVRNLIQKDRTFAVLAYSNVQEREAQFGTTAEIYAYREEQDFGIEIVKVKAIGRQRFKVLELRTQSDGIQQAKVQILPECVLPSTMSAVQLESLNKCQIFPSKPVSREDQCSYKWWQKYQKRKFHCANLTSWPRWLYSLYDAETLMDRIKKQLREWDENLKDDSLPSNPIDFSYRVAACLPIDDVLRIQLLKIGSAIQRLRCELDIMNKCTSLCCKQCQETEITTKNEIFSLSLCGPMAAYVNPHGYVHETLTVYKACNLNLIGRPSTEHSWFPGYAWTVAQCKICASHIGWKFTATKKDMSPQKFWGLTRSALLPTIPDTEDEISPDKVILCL
# Outline: (§2)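 Eight CRC lines exposed 24 h to PROTAC at 5 or 10 µM (stocks 2 mM in DMSO, diluted in PBS or medium). Lysis in RIPA with protease/phosphatase inhibitors and 2.5 mmol/l DTT; 15 µg protein on 10% SDS-PAGE, semi-dry transfer to nitrocellulose. Anti-BRD4 or anti-MYC at 1:1,000 overnight at 4 °C; GAPDH or β-actin loading control; chemiluminescence.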
# Caco-2 = experiment: Inhibition of colony formation in human Caco-2 cells at 5 to 10 uM by crystal violet staining analysis; format: functional, cell-based; details: dose 5-10 µM; outline: as §1
# LS174T [2] = experiment: Inhibition of colony formation in human LS174T cells at 5 to 10 uM by crystal violet staining analysis; format: functional, cell-based; details: dose 5-10 µM; outline: as §1
# HT-29 = experiment: Inhibition of colony formation in human HT-29 cells at 5 to 10 uM by crystal violet staining analysis; format: functional, cell-based; details: dose 5-10 µM; outline: as §1
# [3] = target: T1, Protein cereblon/Bromodomain-containing protein 4 (Homo sapiens); experiment: PROTAC activity at BRD4/Cereblon in human HCT116 p53+/+ cells assessed as decrease in BRD4 protein degradation at 5 to 10 uM for 24 hrs by Western blot analysis; format: cell-based; details: HCT-116, dose 5-10 µM; outline: as §2
# [4] = target: T1, Protein cereblon/Bromodomain-containing protein 4 (Homo sapiens); experiment: PROTAC activity at BRD4/Cereblon in human LS174T cells assessed as BRD4 protein expression at 500 nM for 2 hrs and measured 22 hrs after washout by Western blot analysis; format: cell-based
# Outline: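 LS174t cells exposed 2 h to PROTAC; for washout, medium replaced and cells collected 22 h later. BRD4 by immunoblot (15 µg lysate, 10% SDS-PAGE, anti-BRD4 1:1,000 overnight at 4 °C, GAPDH/β-actin control).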
# LS174T [5] = experiment: Inhibition of colony formation in human LS174T cells for 3 days by crystal violet staining analysis; format: functional, cell-based; details: time 3.0 day; outline: as §1
# HCT-116 [6] = experiment: Inhibition of colony formation in human HCT-116 p53-/- cells at 5 to 10 uM by crystal violet staining analysis; format: functional, cell-based; details: dose 5-10 µM; outline: as §1
# SW480 = experiment: Inhibition of colony formation in human SW480 cells at 5 to 10 uM by crystal violet staining analysis; format: functional, cell-based; details: dose 5-10 µM; outline: as §1
# HCT-116 [7] = experiment: Inhibition of colony formation in human HCT-116 p53+/+ cells at 5 to 10 uM by crystal violet staining analysis; format: functional, cell-based; details: dose 5-10 µM; outline: as §1
# [8] = target: T1, Protein cereblon/Bromodomain-containing protein 4 (Homo sapiens); experiment: PROTAC activity at BRD4/Cereblon in human LS174T-dbet1 resistant cells assessed as BRD4 protein degradation at 500 to 1000 nM for 24 hrs by Western blot analysis; format: cell-based; details: dose 500-1000 nM
# DLD-1 = experiment: Inhibition of colony formation in human DLD-1 cells at 5 to 10 uM by crystal violet staining analysis; format: functional, cell-based; details: dose 5-10 µM; outline: as §1
# [9] = target: T2, von Hippel-Lindau disease tumor suppressor/Bromodomain-containing protein 4 (Homo sapiens) (UniProt O60885+P40337); experiment: PROTAC activity at BRD4/VHL E3 ligase in human LS174T cells assessed as decrease in MYC protein expression at […] for 24 hrs by Western blot analysis; format: cell-based
# T2 sequence (P40337 whole entry, looked up, other chains not shown): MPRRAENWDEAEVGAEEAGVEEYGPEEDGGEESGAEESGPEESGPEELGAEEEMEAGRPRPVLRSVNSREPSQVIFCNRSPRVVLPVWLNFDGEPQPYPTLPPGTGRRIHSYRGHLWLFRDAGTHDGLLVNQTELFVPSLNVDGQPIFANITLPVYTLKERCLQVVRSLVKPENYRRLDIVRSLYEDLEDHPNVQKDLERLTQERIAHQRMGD
# Outline: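 LS174t cells (RPMI 1640, 10% FCS) were exposed to 1 nM–10 µM for 24 h. Lysates in RIPA with inhibitors and 2.5 mmol/l DTT; 15 µg protein was run on 10% SDS-PAGE and transferred to nitrocellulose. BRD4 or MYC primary antibodies were used at 1:1,000 overnight at 4 °C, HRP secondary 1:10,000, and GAPDH/β-actin as loading control. Detection was by chemiluminescence.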
# [10] = target: T2, von Hippel-Lindau disease tumor suppressor/Bromodomain-containing protein 4 (Homo sapiens); experiment: PROTAC activity at BRD4/VHL E3 ligase in human LS174T dbet1 resistant cells assessed as MYC protein expression at 500 to 1000 nM for 24 hrs by Western blot analysis; format: cell-based; details: dose 500-1000 nM
# Outline: (§3)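 Resistant LS174t cells were derived by four months' exposure to rising dBET1 concentrations, with outgrowing cells expanded. Resistant and parental cells were then treated and analysed for BRD4 and MYC protein by western blot (GAPDH/β-actin control) and for MYC mRNA by qPCR normalised to PPIA/ACTB (ΔΔCq).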
# [11] = target: T2, von Hippel-Lindau disease tumor suppressor/Bromodomain-containing protein 4 (Homo sapiens); experiment: PROTAC activity at BRD4/VHL E3 ligase in human LS174T cells assessed as BRD4 protein degradation at 250 nM for 2 hrs by Western blot analysis; format: cell-based
# Outline: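 LS174t cells were exposed to PROTAC for 2 h. For washout, the PROTAC was removed by changing the culture medium and cells were harvested 22 h later. BRD4 was assessed by western blot (15 µg lysate, 10% SDS-PAGE, chemiluminescence), normalised against GAPDH/β-actin.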
# [12] = target: T2, von Hippel-Lindau disease tumor suppressor/Bromodomain-containing protein 4 (Homo sapiens); experiment: PROTAC activity at BRD4/VHL E3 ligase in human LS174T cells assessed as decrease in BRD4 protein degradation at 5 to 10 uM for 24 hrs by Western blot analysis; format: cell-based; details: dose 5-10 µM
# Outline: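 Eight CRC lines, including LS174t (RPMI 1640) and SW480 (DMEM/HamsF12), all with 10% FCS, were treated with PROTAC at 5 and 10 µM. BRD4 and MYC proteins were detected by immunoblot (RIPA lysate, 15 µg, 10% gel, primary 1:1,000 overnight at 4 °C), with GAPDH/β-actin as loading control.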
# [13] = target: T2, von Hippel-Lindau disease tumor suppressor/Bromodomain-containing protein 4 (Homo sapiens); experiment: PROTAC activity at BRD4/VHL E3 ligase in human Caco-2 cells assessed as decrease in BRD4 protein degradation at 5 to 10 uM for 24 hrs by Western blot analysis; format: cell-based; details: dose 5-10 µM; outline: as §2
# [14] = target: T2, von Hippel-Lindau disease tumor suppressor/Bromodomain-containing protein 4 (Homo sapiens); experiment: PROTAC activity at BRD4/VHL E3 ligase in human LS174T cells assessed as BRD4 protein degradation at 250 nM pretreated with VHL siRNA by Western blot analysis; format: cell-based
# [15] = target: T2, von Hippel-Lindau disease tumor suppressor/Bromodomain-containing protein 4 (Homo sapiens); experiment: PROTAC activity at BRD4/VHL E3 ligase in human LS174T dbet1 resistant cells assessed as MYC mRNA level at 500 to 1000 nM for 24 hrs by RT-qPCR analysis; format: cell-based; details: dose 500-1000 nM; outline: as §3
# [16] = target: T2, von Hippel-Lindau disease tumor suppressor/Bromodomain-containing protein 4 (Homo sapiens); experiment: PROTAC activity at BRD4/VHL E3 ligase in human LS174T cells assessed as BRD4 protein degradation at 100 to 500 nM pretreated with proteasome inhibitor MG132 for 4 hrs by Western blot analysis; format: cell-based; details: dose 100-500 nM
# Outline: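 LS174t cells were pre-incubated for 4 h with the proteasome inhibitor MG132 (10 mM DMSO stock) before PROTAC addition. BRD4 was then immunoblotted from RIPA lysates (15 µg, 10% SDS-PAGE, nitrocellulose, primary 1:1,000 overnight at 4 °C), with GAPDH/β-actin as loading control.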
Compound,inhibition (COLO 320),inhibition (Caco-2),inhibition (LS174T [2]),inhibition (HT-29),inhibition (LS174T [5]),inhibition (HCT-116 [6]),inhibition (SW480),inhibition (HCT-116 [7]),inhibition (DLD-1),further results
Cc1sc2c(c1C)C(c1ccc(Cl)cc1)=N[C@@H](CC(=O)NCCCCNC(=O)COc1cccc3c1C(=O)N(C1CCC(=O)NC1=O)C3=O)c1nnc(C)n1-2 (stereo not given in full),Active,Active,Active,Active,Dose-Dependent Effect,Active,Active,Active,Active,Activity [1]: Active; Activity [3]: Active; Activity [4]: inactive; Activity [8]: inactive
Cc1ncsc1-c1ccc(CNC(=O)[C@@H]2C[C@@H](O)CN2C(=O)[C@@H](NC(=O)COCCOCCOCCNC(=O)C[C@@H]2N=C(c3ccc(Cl)cc3)c3c(sc(C)c3C)-n3c(C)nnc32)C(C)(C)C)cc1,Active,Active,Active,Active,Dose-Dependent Effect,Active,Active,Active,Active,Activity [9]: Active; Activity [10]: Active; Activity [11]: Active; Activity [12]: Active; Activity [13]: Active; Activity [14]: inactive; Activity [15]: Active; Activity [16]: inactive
